According to PMC5609126 (ACS Chemical Neuroscience, 2017):

Legend:
[1] = Metabolite analysis in plasma and brain tissue after tracer injection; assay type: in vivo; settings: Wistar rats, mean ± SD; for parent tracer, brain: brain tissue
Procedure, shortened: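 Male Wistar rats (230–291 g) got radiotracer (28 ± 4 or 43 ± 24 MBq, depending on tracer) by tail vein under isoflurane and stayed conscious until sacrifice at 5, 15 or 60 min (n = 3). Heparinised plasma was run on a tC18 cartridge: the water wash was the polar metabolite fraction and the methanol eluate the nonpolar parent fraction, analysed by HPLC. Half-brains were homogenised in cold H2O/MeCN (1:1), centrifuged, and supernatants run on HPLC.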

P-gp [2] = experiment: P-gp blocking study with tariquidar, PET whole brain uptake; assay type: in vivo; settings: Wistar rats; for increase in brain uptake after tariquidar vs baseline scans: tariquidar 15 mg/kg i.v. 30 min before tracer, PET whole brain
P-gp [3] = experiment: PET imaging in Mdr1a/b; assay type: in vivo, mice; settings: for brain-to-blood AUC ratios: PET image-derived brain and blood curves
Procedure, shortened: (§1)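 Male FVB-background wild-type, Mdr1a/b(−/−) and Bcrp1(−/−) mice (28.3–39.7 g) were isoflurane-anaesthetised with jugular cannulas. They got 3.6–3.8 MBq radiotracer and 60 min dynamic PET in groups of 4–6, mostly on HRRT. One tracer's Mdr1a/b(−/−) vs WT study used nanoPET/CT and PET/MR. Ellipsoid ROIs gave brain TACs (SUV) and left-ventricle blood curves. Brain-to-blood AUC ratios were calculated from the AUCs.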

BCRP = experiment: PET imaging in Bcrp1; assay type: in vivo; settings: Bcrp1(-/-) mice, PET image-derived brain and blood curves
Procedure, shortened: as §1

PET imaging in wild-type = assay type: in vivo; settings: WT mice, PET image-derived brain and blood curves
Procedure, shortened: as §1

[4] = Biodistribution in selected organs; assay type: in vivo; settings: Wistar rats, 5, 15, 60 min after injection
Procedure, shortened: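 Male Wistar rats (218–244 g) got 50 ± 2 MBq radiotracer i.v. by tail vein under isoflurane (2% in O2). They stayed conscious until sacrifice, except the 5 min group. Rats were killed under isoflurane at 5, 15 or 60 min (n = 3). Heart-puncture blood, heart, lungs, liver, kidneys, bone, cerebral cortex, cerebellum and remaining brain were weighed and gamma-counted. Results were expressed as %ID/g.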

Compound	parent tracer, brain ([1]; 15 min after injection)	parent tracer, plasma ([1]; 15 min after injection)	parent tracer, plasma ([1]; 60 min after injection)	time of highest brain uptake (P-gp [2]; PET whole brain time-activity curve, tariquidar blocking study) [min]	increase in brain uptake after tariquidar vs baseline scans (P-gp [2]) [fold]	brain-to-blood AUC ratios (P-gp [3]; Mdr1a/b(-/-) mice)	higher brain uptake in Mdr1a/b(-/-) mice compared with wild-type mice (P-gp [3]; during the first 10 min, PET whole brain) [fold]	brain-to-blood AUC ratios (BCRP)	brain-to-blood AUC ratios (PET imaging in wild-type)	bone uptake (defluorination) [4]	brain uptake [4]	parent tracer, brain ([1]; 5 min after injection)	parent tracer, brain ([1]; 60 min after injection)	parent tracer, plasma ([1]; 5 min after injection)	SUV plateau of brain uptake (P-gp [3]; Mdr1a/b(-/-) mice, at the end of the scan (60 min))	higher brain uptake in Mdr1a/b(-/-) mice than in wild-type mice (P-gp [3]; maximum level over 60 min scan, PET whole brain) [fold]
COc1ccc(CCN(CC[18F])CCC[C@](C#N)(c2ccc(OC)c(OC)c2)C(C)C)cc1OC [[^18F]1, (R)-5-((3,4-Dimethoxyphenethyl)(2-[^18F]fluoroethyl)amino)-2-(3,4-dimethoxyphenyl)-2-isopropylpentanenitrile]	14 ± 2 Percentage of total radioactivity	19 ± 2 Percentage of total radioactivity	3 ± 1 Percentage of total radioactivity	5	3.6	0.98 ± 0.07	1.4	0.88 ± 0.06	0.52 ± 0.05	bone uptake was low and did not increase over time	low brain uptake					
COc1ccc([C@@](C#N)(CCCNCCc2ccc(OCC[18F])c(OC)c2)C(C)C)cc1OC [[^18F]2, (R)-2-(3,4-Dimethoxyphenyl)-5-((4-(2-[^18F]fluoroethoxy)-3-methoxyphenethyl)amino)-2-isopropylpentanenitrile]	17 ± 7 Percentage of total radioactivity	8 ± 3 Percentage of total radioactivity	4 ± 1 Percentage of total radioactivity		2.4	0.75 ± 0.14		0.20 ± 0.02	0.18 ± 0.04	low bone uptake		26 ± 6 Percentage of total radioactivity	6 ± 1 Percentage of total radioactivity	20 ± 3 Percentage of total radioactivity	about 0.9 SUV	≤ 6.4
